# Screening data from PubChem.
# TROY signal inh: TROY signaling inhibition | Q293 LMP1-TROYcd NF-kB luciferase reporter, 4 h | inhibition, % at 10 µM | 360,000 tested, 0.98% active;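 active = compounds whose plate-normalised and pattern-corrected inhibition of the luciferase reporter signal at the single screening dose is 50% or more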
# TWEAK Fn14 block: blocks TWEAK-Fn14 interaction in a reporter cell assay; 360,000 tested, 2% active; TWEAK-stimulated Fn14 reporter cells, luciferase luminescence, 8 h; inhibition, % at 10 µM; in the data active = inhibition above about 50%
# Xi reactivation: reactivates the inactive X chromosome in mouse fibroblasts; XiGFP mouse fibroblasts, % GFP-positive cells imaging, 3 d; cells co-treated with 5-aza-dC sensitizer; scaled so ellipticine positive control = 100%; activation, % at 7.58 µM; 360,000 tested, 0.055% active; AID 743238;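 active = mean normalized replicate activation at least 10% and every replicate at or above 10%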
#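 Schedule: 3 d treatment, 15 min room-temperature fixation; system: 68-5-11 XiGFP fibroblast line; buffer or medium: DMEM plus 5-aza-dC sensitizer; control set: ellipticine 6 µM positive control; compound: one concentration, pinned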
# CaV13 ICDI inh: Disruptors of the CACNA1D IQ motif to Ca2+-dependent inactivation inhibitor domain association, primary screening, Förster resonance energy transfer in intact living …; AID 743397; HEK cells, CFP/YFP FRET ICDI-IQ, plate reader, 10 min; percent FRET-ratio fall versus neutral wells; 340,000 tested, 0.098% active; inhibition, % at 12.3 µM;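 active = mean replicate inhibition of at least 30% and at least 1% of replicates passing that level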
# LGR2 inh: inhibitors of bursicon-induced Drosophila LGR2 receptor cAMP signaling. HEK293 LGR2, CRE-luciferase, bursicon-stimulated, 4 h. inhibition, % at 9.99 µM. 380,000 tested, 0.35% active;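 active = drop in luminescence signal, shown as inhibition above about 50% in the replicate tests, limit read from the data, passing the limit was not always enough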;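 note: agonist challenge used bursicon conditioned medium at about half maximal strength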
# Hits are given with their value; n = inactive; x = no result shown. Only some compounds are listed: those with a hit (about 2% of all), similar ones and a draw of the others.
SMILES,TROY signal inh,TWEAK Fn14 block,Xi reactivation,CaV13 ICDI inh,LGR2 inh
COCC(=O)Nc1ccc2c(c1)OC[C@@H](C)N(Cc1ccccc1OC)C[C@@H](C)[C@@H](OC)CN(C)C2=O,x,x,n,x,n
Cc1ccc2c(c1)Cc1nc3ccccc3nc1-2,n,70,n,n,n
CCn1c(SCC(=O)N/N=C/c2c[nH]c3ccccc23)nnc1-c1ccc(C(C)(C)C)cc1,n,59.7,n,n,n
O=C(/C=C\Nc1ccccc1Br)c1ccc2c(c1)OCO2,n,61,n,n,79
CCCC(=O)Nc1ccc2c(c1)OC[C@H](C)N(C(=O)c1ccncc1)C[C@H](C)[C@@H](OC)CN(C)C2=O,x,x,n,x,n
C[C@H]1CCCCO[C@@H](CN(C)Cc2ccncc2)[C@@H](C)CN([C@@H](C)CO)C(=O)c2cc(NS(C)(=O)=O)ccc2O1,x,x,n,x,n
COc1ccccc1NC(=O)Nc1ccccc1N1CCOCC1,n,61,n,n,n
c1ccc(C[n+]2ccc3ccccc3c2)cc1,n,n,n,n,n
O=c1oc2ccccc2cc1-c1cn2cccnc2n1,n,n,x,n,x
Cc1ccc(C2(C)NC(=O)N(CC(=O)NCCC3=CCCCC3)C2=O)cc1 (configuration not stated),n,n,x,x,x
COCC(C)n1c(C)cc(C(=O)COC(=O)c2cc(=O)[nH]c3ccccc23)c1C (configuration not stated),83,88,n,n,n
O=C1S/C(=C/c2ccc(N3CCOCC3)o2)C(=O)N1Cc1ccc(F)cc1,n,n,x,n,x
CC(=O)c1cccc(NC(=O)c2ccc(NC(=O)CCS(=O)(=O)c3cccs3)cc2)c1,n,n,n,n,n
C[C@H](CO)N1C[C@H](C)[C@H](CN(C)C(=O)Nc2ccc(C(F)(F)F)cc2)Oc2ccc(NC(=O)NC3CCCCC3)cc2C1=O,x,x,n,x,n
Cc1cc(C)c(C#N)c(SCC(=O)c2ccc(Cl)cc2Cl)n1,n,57,x,n,n
CC1(Cc2cccc(F)c2)C(=O)Nc2ccc(-c3cccnc3)cc21 (configuration not stated),n,78.8,n,n,n
CC1Cc2nc(SCC(=O)Nc3ccc4c(c3)OCCO4)n(C)c(=O)c2S1 (configuration not stated),71.1,n,x,x,x
COc1ccccc1N(C)S(=O)(=O)c1ccc(C(=O)OCC(=O)c2c[nH]c3ccccc23)cc1,n,51,n,n,n
FC(F)Oc1ccc(NC(=S)NCc2ccccc2)cc1,n,n,n,n,x
Cc1cc(N2CCN(C)CC2)nc2ccc(NC(=S)NCCC(C)C)cc12,53.9,n,n,n,n
COc1ccc(CNC(=O)c2cccc3c(-c4cccc(C(N)=O)c4)coc23)cc1OC,63,91,n,n,n
O=C(O)c1c2c(nc3ccccc13)/C(=C/c1ccc(O)cc1)CC2,51,77,n,n,71
O=C(C1CCCC1)N1CC(=O)N2[C@H](C1)[C@@H](c1ccc(C#CC3CCCC3)cc1)[C@@H]2CO,x,x,n,x,n
CCc1cccc(NC(=O)Cn2cc(C=O)c3ccccc32)c1,n,71,n,n,n
O=C(Nc1ccc([N+](=O)[O-])cc1)C1COc2ccccc2O1 (configuration not stated),n,n,n,n,x
SMILES,TROY signal inh,TWEAK Fn14 block,Xi reactivation,CaV13 ICDI inh,LGR2 inh
O=C1Nc2ccccc2Nc2ccc([N+](=O)[O-])cc21,n,n,n,n,n
O=C(c1ccccc1)c1ccc2ccccc2c1,n,n,n,n,n
O=C(NCC(c1cccnc1)N1CCN(c2ccccc2F)CC1)C1CCCCC1 (configuration not stated),x,85,x,n,x
O=C(c1ccc([N+](=O)[O-])cc1)c1cc2ccc(O)cc2oc1=O,n,n,n,n,n
COc1ccc2[nH]c3nc(SC(C)C)nnc3c2c1,54,92,x,x,x
C[C@@H]1CN([C@H](C)CO)C(=O)c2cccc(NS(=O)(=O)c3ccc(Cl)cc3)c2O[C@H]1CN(C)C,x,x,n,x,n
C[C@@H]1CN([C@@H](C)CO)C(=O)c2cc(NC(=O)c3ccccc3)ccc2O[C@@H](C)CCCCO[C@H]1CN(C)Cc1ccc2c(c1)OCO2,x,x,n,x,n
Cc1nc(NC(=O)c2cc3ccccc3o2)sc1C,n,57,n,n,n
CC(C)C#Cc1ccc2c(c1)O[C@@H](CN(C)C)[C@@H](C)CN([C@@H](C)CO)S2(=O)=O,x,x,n,x,n
Oc1c(Br)cc(Br)cc1C=Nc1ccc2c(c1)OCCO2,67,65,n,n,n
CC(C)(C)N1C(=O)c2ccc(C(=O)Nc3cc(C(=O)O)cc(C(=O)O)c3)cc2C1=O,n,99,n,n,n
N#C[C@H]1[C@@H](c2ccccc2-c2ccccc2)[C@@H](CO)N1C(=O)Cc1ccncc1,x,x,n,x,n
O=C1C2C3C=CC(CC3)C2C(=O)N1c1ccccc1 (configuration not stated),n,n,n,n,n
C[C@H](CO)N1C[C@H](C)[C@@H](CN(C)Cc2ccc3c(c2)OCO3)Oc2c(NS(=O)(=O)c3ccc(F)cc3)cccc2C1=O,x,x,n,x,x
O=C(CCN1CCCCC1)N[C@H]1CC[C@@H](CCNS(=O)(=O)c2ccc(Cl)cc2)O[C@H]1CO,x,x,n,x,n
Cc1cc(C(F)(F)F)c(C#N)c(SCC(=O)Nc2nc3ccccc3s2)n1,85,89,n,n,n
COc1cccc(NC(=O)N[C@@H]2CC[C@@H](CC(=O)Nc3ccccc3)O[C@@H]2CO)c1,x,x,n,x,n
CC(C)(C)C1CCc2onc(C(=O)NC3CCCC3)c2C1 (configuration not stated),n,n,x,n,n
CC(C)N1CCc2c(sc(NC(=O)c3cc4cc([N+](=O)[O-])ccc4s3)c2C(N)=O)C1,n,n,65,n,n
CC1CCN(C2=NC(=O)/C(=C/c3ccccc3F)S2)CC1,79,95,n,n,n
CC1C(=O)CCC1(C(=O)O)c1ccccc1 (configuration not stated),n,98,x,x,n
COc1ccc(C(=O)N2CCN(Cc3ccccc3)CC2)cc1[N+](=O)[O-],n,n,n,n,n
CO[C@H]1CN(C)C(=O)c2ccc(NC(=O)c3cccc(Oc4ccccc4)c3)cc2OC[C@@H](C)NC[C@@H]1C,x,x,n,x,n
Cc1ccc2cc(CCNS(=O)(=O)c3ccc(F)cc3)c(=O)[nH]c2c1C,56,59,n,n,n
COC(=O)c1ccc(/C=C/C(=O)OCC(=O)Nc2sccc2C(N)=O)cc1,n,68,x,x,x
CC(C)N1CCc2c(sc(NC(=O)c3ccc4ccccc4c3)c2C(N)=O)C1,n,n,99,x,n
COc1ccc(/C=C/C(=O)c2ccc3c4c(cccc24)CC3)cc1OC,n,52.3,n,n,n
CCOC(=O)c1ccc(N=c2sc(C(=O)OC)cc(=O)n2Cc2ccco2)cc1,n,64.2,n,n,69.5
CC(C)N1CCc2c(sc(NC(=O)c3ccc(C(=O)c4ccccc4)cc3)c2C(N)=O)C1,n,n,n,n,n
